Experimental findings from ChEMBL document CHEMBL1131312 (J Med Chem, 1998) are described below.

One may read the EC50 as the concentration at which the effect is half-maximal. One may read the IC50 as the concentration that gives 50% inhibition. What is called ED50 is the midpoint of the dose-response relation.

Converted amounts (≈) assume the structure as drawn. The source made the active and inactive calls.

Data set [1] in a line: Water solubility of the compound. It counts as ADME. Conditions: for solubility: water, read-out: S; for S: buffer.
Data set [2] concerns the target T1, DNA topoisomerase II (Homo sapiens, UniProt P11388+Q02880). The data set is described as follows: In vitro inhibitory activity against DNA topoisomerase II. It counts as protein assay, Drosophila melanogaster.
Data set [3] can be described thus: in vitro inhibitory activity against tubulin polymerization. Further details: species or system Ovis aries.
Data set [4] in a line: Water solubility of the compound; insoluble. The data set is classed as ADME. Conditions: buffer.
The target in data set [5] is T1, DNA topoisomerase II. The data set is described as follows: Concentration of compound at which inhibitory activity detected against DNA topoisomerase II. It counts as protein assay, Drosophila melanogaster.
The subject of data set [6] is Mus musculus. The data set is described as follows: Compound was tested in vivo for inhibition of P388 murine leukemia cells after iv / ip administration at 40 mg/ kg; NA indicates inactive. The data set is classed as functional, organism-based. Further details: dose 40 mg/ kg. Put shortly:
(§1)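 P388 leukemia cells (10^6/mouse) implanted iv in CDF1 mice (>18 g) on day 0. After randomization, single ip dose on day 1 from the series 2.5, 10, 40, 160 mg/kg. Daily clinical checks and death recorded, weights on days 1, 4, 8. Activity scored as median survival treated/control ×100 (T/C, %), with 125–175% as minimum activity (NCI criteria).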

The test system of data set [7] is L1210. The data set is described as follows: In vitro cytotoxic activity against murine L1210 leukemia cells. The data set is classed as functional, cell-based, Mus musculus. The method in brief: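 Murine L1210 leukemia cells grown in RPMI 1640 with 10% heat-inactivated horse serum at 37 °C, 5% CO2, used within 40 passages (doubling time 8-10 h). Exponentially growing cells (1.5 × 10^5/well) exposed to a concentration range for 48 h, then counted electronically.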

Data set [8] has as its system Mus musculus. The data set is described as follows: percent T / C values ([…] / control) against P388 murine leukemia cells at 40 mg/kg dose. The data set is classed as functional. Put shortly: (§2)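 CDF1 mice over 18 g implanted iv with 10^6 P388 leukemia cells on day 0 and randomized. Single ip dose on day 1, chosen from 2.5, 10, 40 or 160 mg/kg. Survival and clinical signs followed daily; weights taken days 1, 4 and 8. T/C% is median survival of treated over control × 100; 125-175% is the minimum activity level.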

Data set [9] deals with Mus musculus. The data set is described as follows: compound was tested in vivo for inhibition of P388 murine leukemia cells after iv / ip administration. It counts as functional. Put shortly:
as §2

Data set [10] concerns Mus musculus. The data set is described as follows: percent T / C values ([…] / control) against P388 murine leukemia cells at 160 mg/kg dose. It counts as functional. The method in brief:
as §2

For data set [11], the system named is Mus musculus. The data set is described as follows: compound was tested in vivo for inhibition of P388 murine leukemia cells after iv / ip administration at 40 mg/ kg; NA indicates inactive. The data set is classed as functional, organism-based. Further details: dose 40 mg/ kg. Put shortly:
as §1

[12] abbreviates: Mus musculus, P388, read-out: ED50.

In the case of `COc1cc([C@@H]2c3cc4c(cc3C(OC3OC5COC(C)OC5C(O)C3N(C)C)C3COC(=O)[C@@H]32)OCO4)cc(OC)c1O` (stereo partly specified), the solubility in data set [1] was found to be 15 mg/mL (≈ 24.4 mM). Also, the EC50 in data set [2] worked out at 56000 nM.
Take `COc1cc([C@@H]2c3cc4c(cc3[C@H](O)[C@H]3COC(=O)[C@H]23)OCO4)cc(OC)c1OC` [PODOFILOX]: the midpoint of inhibition in data set [3], the IC50, lay at 3000 nM.
Consider `COc1cc([C@@H]2c3cc4c(cc3[C@@H](OC3CC(N5CCOCC5)C5OC(C)OCC5O3)[C@H]3COC(=O)[C@H]23)OCO4)cc(OC)c1O` (stereo partly specified), for which the S entry in [4] was “Insoluble”. For the same compound, in [5], the half-maximal effective concentration (EC50) is greater than 1000 nM. The ED50 entry in data set [6] is “inactive”. In addition, the IC50 in data set [7] (Mus musculus, L1210) was greater than 1000 nM.
The compound `COc1cc([C@@H]2c3cc4c(cc3[C@@H](OC3CC(N(C)C)C5OC(C)OCC5O3)[C@H]3COC(=O)[C@H]23)OCO4)cc(OC)c1O` (stereo in doubt; 28) returned a S in [1] of 24 mg/mL. In addition, the concentration giving a half-maximal response (EC50) in [5] was greater than 100000 nM. The same compound displayed a T/C max in data set [8] (40 mg/kg) of 243%. The same compound registered a 50% effective dose (ED50) in [9] of 1.7 mg/kg. In data set [7] (l1210), this compound returned an IC50 of 110 nM.
Take `COc1cc([C@@H]2c3cc4c(cc3[C@@H](OC3CC(NCC#N)C5OC(C)OCC5O3)[C@H]3COC(=O)[C@H]23)OCO4)cc(OC)c1O` (stereo partly specified): the S entry in data set [4] is recorded as “Insoluble”. In addition, in [5], the EC50 is greater than 1000 nM. This compound also showed a T/C max in data set [10] of 186%. Also, the ED50 in data set [9] (setting [12]) was 20 mg/kg. In addition, the half-inhibitory concentration (IC50) in data set [3] was greater than 100000 nM; in data set [7] (Mus musculus, L1210) it was 2000 nM.
Compound `COc1cc([C@@H]2c3cc4c(cc3CC3COC(=O)[C@@H]32)OCO4)cc(OC)c1O` (stereo partly specified) yielded a half-inhibitory concentration (IC50) in [3] of 13000 nM.
Turning to `COc1cc([C@@H]2c3cc4c(cc3[C@@H](OC3CC(N)C5OC(C)OCC5O3)[C@H]3COC(=O)[C@H]23)OCO4)cc(OC)c1O` (stereo in doubt; 17), the solubility in [1] came to 11 mg/mL (≈ 19.2 mM). The compound further came in with an EC50 in data set [5] greater than 100000 nM. The compound also displayed a T/C max in data set [10] of 300%. Also, the 50% effective dose (ED50) in data set [9] came to 5 mg/kg. The figures for the IC50 in data set [3] and in data set [7] (l1210) were greater than 10000 nM and 230 nM, respectively.
Take `COc1cc([C@@H]2c3cc4c(cc3[C@@H](O[C@@H]3O[C@@H]5CO[C@@H](C)O[C@H]5[C@H](O)[C@H]3O)[C@H]3COC(=O)[C@H]23)OCO4)cc(OC)c1O` [ETOPOSIDE]: the S in [1] worked out at 0.01 mg/mL. This compound also came in with a T/C max in data set [10] of 242%. Further, the 50% effective dose (ED50) in data set [9] (setting [12]) was 5 mg/kg. Further, the IC50 in data set [7] (Mus musculus, L1210) is 200 nM.
In turn, `COc1cc([C@@H]2c3cc4c(cc3[C@@H](OC3CC(N)C5OC(C)OCC5O3)[C@H]3COC(=O)[C@H]23)OCO4)cc(OC)c1O` (stereo in doubt; 27) registered a S in [1] of 9 mg/mL. Further, in data set [5], the EC50 is greater than 100000 nM. This compound displayed a T/C max in data set [8] of 193%. This compound also registered an ED50 in [9] of 1.7 mg/kg. For the same compound, the IC50 in data set [3] was greater than 50000 nM; in data set [7] (l1210) it was 70 nM.
In the case of `COc1cc([C@@H]2c3cc4c(cc3[C@@H](OC3CC(N(C)C)C5OC(C)OCC5O3)[C@H]3COC(=O)[C@H]23)OCO4)cc(OC)c1O` (stereo in doubt; 29), the solubility in data set [1] turned out to be 26 mg/mL (≈ 43.4 mM). Besides, the EC50 in data set [5] was greater than 100000 nM. The T/C max in data set [8] (40 mg/kg) is listed as 257%. The compound also returned an ED50 in data set [9] of 5 mg/kg. The 50% inhibitory concentration (IC50) is greater than 50000 nM in data set [3] and 90 nM in data set [7] (Mus musculus, L1210).
Consider `COc1cc([C@@H]2c3cc4c(cc3[C@@H](OC3CC(N)C(O)C(C)O3)[C@H]3COC(=O)[C@H]23)OCO4)cc(OC)c1O` (stereo partly specified), for which the solubility in [1] is 13 mg/mL (≈ 24.5 mM). The same compound displayed an EC50 in [5] of 5600 nM. The ED50 entry in data set [11] was “inactive”. In addition, the concentration for half-maximal inhibition (IC50) was greater than 10000 nM in [3] and 12000 nM in [7] (Mus musculus, L1210).
In the same order, the values of `COc1cc([C@@H]2c3cc4c(cc3[C@@H](OC3CC(NCCN)C5OC(C)OCC5O3)[C@H]3COC(=O)[C@H]23)OCO4)cc(OC)c1O` (stereo partly specified) are 40 mg/mL (≈ 65.1 mM), greater than 100000 nM, “inactive”, greater than 10000 nM and 1700 nM.
Taken in the same sequence, the figures for `COc1cc([C@@H]2c3cc4c(cc3[C@@H](O[C@@H]3CC(N)C5OC(C)OCC5O3)[C@H]3COC(=O)[C@H]23)OCO4)cc(OC)c1O` (stereo partly specified) were 10 mg/mL (≈ 17.5 mM), greater than 100000 nM, “inactive”, greater than 50000 nM and 1300 nM.
With `COc1cc([C@@H]2c3cc4c(cc3[C@@H](OC3CC(N)C(O)C(CN)O3)[C@H]3COC(=O)[C@H]23)OCO4)cc(OC)c1O` (stereo partly specified), in [1], the solubility is 42 mg/mL (≈ 77.1 mM). The same compound registered an EC50 in data set [5] greater than 100000 nM. Besides, the ED50 entry in [11] is “inactive”. The IC50 turned out to be 11000 nM in data set [3] and 210 nM in data set [7] (Mus musculus, L1210).
